Results taken from ChEMBL document CHEMBL1126023, “Synthesis, antinociceptive activity, and opioid receptor profiles of substituted trans-3-(decahydro- and octahydro-4a-isoquinolinyl)phenols” (J Med Chem, 1992).

What was measured:
Mus musculus = experiment: Effective dose for the inhibition of acetylcholine induced mouse abdominal contriction was determined in vivo; type: functional; conditions: Abdomen
Summary of the method: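 Mouse abdominal constriction induced by acetylcholine. Compounds given sc in saline vehicle. ED50 reported in mg/kg sc, with 95% confidence limits, or both values where only two determinations were made.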

[1] = molecular target: Opioid receptors; mu/kappa/delta; experiment: (§1) In vitro inhibitory activity against opioid receptor in Guinea pig ileum; type: tissue-based, Cavia porcellus
[2] = molecular target: Mu-type opioid receptor (Cavia porcellus) (UniProt P97266); experiment: Dose ratio IC50 after beta-FNA (10e-6 M) 30 min pretreatment on guinea pig ileum and IC50 before beta-FNA treatment against opioid receptor mu in guinea pig ileum; type: tissue-based
Oryctolagus cuniculus [3] = species: Oryctolagus cuniculus; experiment: In vitro antagonist affinity constant was measured on rabbit vas deferens; type: functional
Oryctolagus cuniculus [4] = species: Oryctolagus cuniculus; experiment: In vitro antagonist affinity constant was measured on rabbit vas deferens AT 10e-6 M concentration; type: functional
[5] = as §1; type: functional, tissue-based

Sequence of Mu-type opioid receptor (Cavia porcellus) (P97266 whole entry): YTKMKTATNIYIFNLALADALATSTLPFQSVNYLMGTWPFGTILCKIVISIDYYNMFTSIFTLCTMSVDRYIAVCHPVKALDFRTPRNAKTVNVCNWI

Question: For `C=C1CC[C@H]2CN(C)CCC2(c2cccc(O)c2)C1` (some centres not stated), which ED50 (Mus musculus) is on record?
Answer: Its ED50 is 0.18 mg/kg.

Question: What about the IC50 [1] of the same compound?
Answer: The IC50 was 60 nM.

Question: What about the Dose ratio [2] of the same compound?
Answer: Its Dose ratio is 22.

Question: And the pKB (Oryctolagus cuniculus [3])?
Answer: Its pKB is 5.9.

Question: What does the source list for `C=C1CCC2(c3cccc(O)c3)CCN(CC3CCC3)C[C@@H]2C1` (some centres not stated)?
Answer: ED50 (Mus musculus): 1.06 mg/kg; pKB (Oryctolagus cuniculus [3]): 5.3

Question: Which ED50 (Mus musculus) does the source give for `C=CCN1CCC2(c3cccc(O)c3)CC(=C)CC[C@H]2C1` (some centres not stated) here?
Answer: The ED50 was 0.55 mg/kg.

Question: And the IC50 [1]?
Answer: The IC50 was 140 nM.

Question: And the Dose ratio [2]?
Answer: Its Dose ratio is 3.3.

Question: What about the pKB (Oryctolagus cuniculus [3]) of the same compound?
Answer: The pKB was 5.5.

Question: For `C=C1CC[C@H]2CN(CC3CC3)CCC2(c2cccc(O)c2)C1` (some centres not stated), which ED50 (Mus musculus) is on record?
Answer: Its ED50 is 0.17 mg/kg.

Question: What about the IC50 [1] of the same compound?
Answer: Its IC50 is 15 nM.

Question: What about the Dose ratio [2] of the same compound?
Answer: Its Dose ratio is 1.7.

Question: What about the pKB (Oryctolagus cuniculus [3]) of the same compound?
Answer: The pKB was 6.3.

Question: Which results are given for `Oc1cccc(C23CCCC[C@H]2CN(CC2CC2)CC3)c1` (some centres not stated)?
Answer: ED50 (Mus musculus): 1.09 mg/kg; IC50 [1]: 150 nM; Dose ratio [2]: 2.8; inhibition at 1 µM (Oryctolagus cuniculus [4]): 24%

Question: For `C=C1C[C@@H](C)[C@H]2CN(CC3CC3)CCC2(c2cccc(O)c2)C1` (some centres not stated), which ED50 (Mus musculus) is on record?
Answer: The ED50 was 0.05 mg/kg.

Question: And the IC50 (Oryctolagus cuniculus [3])?
Answer: Its IC50 is 28 µM.

Question: Which ED50 (Mus musculus) does the source give for `O=C1CCC2(c3cccc(O)c3)CCN(CC3CC3)C[C@@H]2C1` (some centres not stated) here?
Answer: Its ED50 is over 10 mg/kg.

Question: What does the source list for `CC[C@@]12CCN(CC3CC3)C(C(=O)c3ccc(O)cc31)[C@@H]2C` [ETHYLKETOCYCLAZOCINE]?
Answer: IC50 [5]: 0.5 nM; ED50 (Mus musculus): 0.08 mg/kg

Question: For `O=C1CC[C@H]2CN(CC3CC3)CCC2(c2cccc(O)c2)C1` (some centres not stated), which ED50 (Mus musculus) is on record?
Answer: The ED50 was 1.6 mg/kg.

Question: And the IC50 [1]?
Answer: The IC50 was 120 nM.

Question: And the Dose ratio [2]?
Answer: The Dose ratio was 1.4.

Question: What about the pKB (Oryctolagus cuniculus [3]) of the same compound?
Answer: The pKB was 6.1.

Question: Which results are given for `C=C1CCC2(c3cccc(O)c3)CCN(CC3CC3)C[C@@H]2C1` (some centres not stated)?
Answer: ED50 (Mus musculus): 1.3 mg/kg; pKB (Oryctolagus cuniculus [3]): 5.8

Question: With `CN1CC[C@]23c4c5ccc(O)c4O[C@H]2[C@@H](O)C=C[C@H]3[C@H]1C5` [MORPHINE] as the compound, how does the ED50 (Mus musculus) read?
Answer: The ED50 was 0.47 mg/kg.

Question: With `Oc1cccc(C23CC=CC[C@H]2CN(CC2CC2)CC3)c1` (some centres not stated) as the compound, how does the ED50 (Mus musculus) read?
Answer: The ED50 was 0.53 mg/kg.

Question: And the IC50 [1]?
Answer: Its IC50 is 90 nM.

Question: What about the Dose ratio [2] of the same compound?
Answer: The Dose ratio was 2.3.

Question: Which results are given for `C=C1C[C@H](C)[C@H]2CN(CC3CC3)CCC2(c2cccc(O)c2)C1` (some centres not stated)?
Answer: ED50 (Mus musculus): 3.3 mg/kg; pKB (Oryctolagus cuniculus [3]): 4.8

Question: What does the source list for `C=C1CC[C@H]2CN(CC3CCC3)CCC2(c2cccc(O)c2)C1` (some centres not stated)?
Answer: ED50 (Mus musculus): 0.23 mg/kg; pKB (Oryctolagus cuniculus [3]): 5.3

Question: Which ED50 (Mus musculus) does the source give for `CN1CCC2(c3cccc(O)c3)CC=CC[C@H]2C1` (some centres not stated) here?
Answer: The ED50 was 0.5 mg/kg.

Question: What about the IC50 [1] of the same compound?
Answer: Its IC50 is 130 nM.

Question: What about the Dose ratio [2] of the same compound?
Answer: Its Dose ratio is over 30.

Question: And the pKB (Oryctolagus cuniculus [3])?
Answer: Its pKB is 5.4.

Question: For `Oc1cccc(C23CC=CC[C@H]2CN(CC2CCC2)CC3)c1` (some centres not stated), which ED50 (Mus musculus) is on record?
Answer: The ED50 was 0.39 mg/kg.

Question: What about the IC50 [1] of the same compound?
Answer: Its IC50 is 60 nM.

Question: And the Dose ratio [2]?
Answer: Its Dose ratio is 14.7.

Question: And the pKB (Oryctolagus cuniculus [3])?
Answer: The pKB was 5.7.

Question: What does the source list for `Oc1cccc(C23C=C[C@H](O)C[C@H]2CN(CC2CC2)CC3)c1` (some centres not stated)?
Answer: ED50 (Mus musculus): > 10 mg/kg; pKB (Oryctolagus cuniculus [3]): 5.6

Question: With `Oc1cccc(C23CC[C@H](O)C[C@H]2CN(CC2CC2)CC3)c1` (some centres not stated) as the compound, how does the ED50 (Mus musculus) read?
Answer: The ED50 was over 10 mg/kg.

Question: For `C=CCN1CCC2(c3cccc(O)c3)CC=CC[C@H]2C1` (some centres not stated), which ED50 (Mus musculus) is on record?
Answer: The ED50 was 1.91 mg/kg.

Question: And the pKB (Oryctolagus cuniculus [3])?
Answer: Its pKB is 5.6.

Question: For `O=C1CCC2(c3cccc(O)c3)CCN(CC3CCC3)C[C@@H]2C1` (some centres not stated), which ED50 (Mus musculus) is on record?
Answer: Its ED50 is over 10 mg/kg.

Question: With `Oc1cccc(C23CC[C@H](O)C[C@H]2CN(CC2CCC2)CC3)c1` (some centres not stated) as the compound, how does the ED50 (Mus musculus) read?
Answer: Its ED50 is over 10 mg/kg.
